Experiment [1] deals with MDA-MB-468. The experiment in a line: Antiproliferative activity against human MDA-MB-468 cells assessed as inhibition of cell proliferation incubated for 24 to 72 hrs by SRB assay. In kind it is functional, cell-based. The method, boiled down: (§1)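 Cells seeded 1 × 10^4/well in DMEM + 10% FBS, incubated overnight at 37 °C, 5% CO2. Treated with serial dilutions, 62.5–1000 µM for MDA-MB-468 and 62.5–2000 µM for HCT 15, for 24, 48 and 72 h. DMSO 0.5% in the 2x working stock. Sulforhodamine-B read-out, % inhibition = (control − sample)/control × 100. Triplicate experiments, ≥4 replicates per concentration.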

Experiment [2] has as its system HCT-15. The experiment in a line: Induction of cell cycle arrest in human HCT-15 cells assessed as decrease in cells at S phase at 100 uM. Type of experiment: functional, cell-based. Summed up:
(§2)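 HCT 15 cells at 2 × 10^5/2 mL/well treated 48 h with 50, 100 or 200 µM, with DMSO control. Trypsinized, centrifuged 300 × g for 5 min, fixed 30 min in cold 70% ethanol on ice. Treated with RNase A 4 h, then propidium iodide 10 min at room temperature. Flow cytometry gave % sub-G0/G1, G0/G1, S and G2/M.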

For experiment [3], the system named is MDA-MB-468. The experiment in a line: Induction of apoptosis in human MDA-MB-468 cells assessed as cell death by measuring red signals by acridine orange/EtBr staining based analysis. The note with it: read-out: LD50 (the source's name). In kind it is functional. Summed up:
(§3)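 Cells seeded 0.3 × 10^6/well and grown about 36 h. Exposed 48 h to 250, 500 and 1000 µM (MDA-MB-468) or 500, 1000 and 2000 µM (HCT 15); 0.5% DMSO control. Trypsinized, stained 5 min with EtBr (100 µM) plus acridine orange (100 µM). Fluorescence microscopy counted green live versus orange dead cells, reported as % dead cells.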

Experiment [4] concerns HCT-15. The experiment in a line: Antiproliferative activity against human HCT-15 cells assessed as inhibition of cell proliferation incubated for 24 to 72 hrs by SRB assay. In kind it is functional, cell-based. The method, boiled down: as §1
Experiment [5] relates to HCT-15. The experiment in a line: Induction of apoptosis in human HCT-15 cells assessed as cell death by measuring red signals by acridine orange/EtBr staining based analysis. Type of experiment: functional. The conditions noted are these: read-out: LD50 (the source's name). The method, boiled down:
as §3

Experiment [6] deals with HCT-15. The experiment in a line: Induction of cell cycle arrest in human HCT-15 cells assessed as decrease in cells at sub G0/G1 phase at 100 uM. Type of experiment: functional, cell-based. Summed up:
as §2

Experiment [7] deals with HCT-15. The experiment in a line: Induction of apoptosis in human HCT-15 cells assessed as decrease in caspase 3 activity. Type of experiment: functional, cell-based. Summed up: (§4)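 Cells seeded 5 × 10^5/2 mL and incubated overnight at 37 °C. Treated 24 h at 37 °C with 62.5–1000 µM (MDA-MB-468) or 62.5–2000 µM (HCT 15), then a further 24 h incubation step. Trypsinized, fixed in cold 70% ethanol 30 min at −20 °C, PBS-washed, stained 30 min in the dark at room temperature with anti-caspase-3/7 antibody. FACS on FL1 gave % caspase-3 cells; mean ± SD of triplicates.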

Experiment [8] deals with HCT-15. The experiment in a line: Induction of cell cycle arrest in human HCT-15 cells assessed as decrease in cells at G2/M phase at 100 uM. In kind it is functional, cell-based. Summed up: as §2
For experiment [9], the system named is MDA-MB-468. The experiment in a line: Induction of apoptosis in human MDA-MB-468 cells assessed as increase in caspase 3 activity. In kind it is functional, cell-based. The method, boiled down:
as §4

Experiment [10] deals with HCT-15. The experiment in a line: Induction of cell cycle arrest in human HCT-15 cells assessed as decrease in cells at G0/G1 phase at 100 uM. In kind it is functional, cell-based. Summed up:
as §2

Experiment [11] has as its system MCF7. The experiment in a line: Induction of cell cycle arrest in human MCF7 cells assessed as increase in cells at sub G0/G1 phase at 200 uM incubated for 48 hrs by flow cytometric analysis (reference value: 2.57 %). Type of experiment: functional.
Experiment [12] deals with HCT-15. The experiment in a line: Induction of cell cycle arrest in human HCT-15 cells assessed as reduction in S phase at 200 uM. Type of experiment: functional, cell-based. The method, boiled down:
as §2

Experiment [13] relates to HCT-15. The experiment in a line: Induction of cell cycle arrest in human HCT-15 cells assessed as reduction in G0/G1 phase at 200 uM. Type of experiment: functional, cell-based. Summed up:
as §2

Experiment [14] concerns HCT-15. The experiment in a line: Induction of cell cycle arrest in human HCT-15 cells assessed as decrease in cells at G2/M phase at 200 uM. Type of experiment: functional, cell-based. The method, boiled down:
as §2

Experiment [15] has as its system HCT-15. The experiment in a line: Induction of cell cycle arrest in human HCT-15 cells assessed as decrease in cells at S phase at 50 to 200 uM. Type of experiment: functional, cell-based. The note with it: dose 50-200 µM. Summed up:
(§5)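 MDA-MB-468 or HCT 15 cells were seeded at 2 × 10^5 per 2 mL well in 6-well plates and exposed for 48 h to 50, 100 or 200 µM, with DMSO as control. Cells were trypsinized, spun 300×g for 5 min at 25 °C and fixed in cold 70% ethanol (30 min, ice). RNase A (100 µM, 4 h) was added, then PI (stock 50 µM, 10 min, RT). Phase distribution (sub-G0/G1, G0/G1, S, G2/M) was read by flow cytometry.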

For experiment [16], the system named is MDA-MB-468. The experiment in a line: Induction of cell cycle arrest in human MDA-MB-468 cells assessed as increase in cells at G0/G1 phase at 50 uM. Type of experiment: functional, cell-based. Summed up:
as §5

Experiment [17] concerns MDA-MB-468. The experiment in a line: Induction of apoptosis in human MDA-MB-468 cells assessed as increase in caspase 3 activity at 62.5 to 1000 uM. In kind it is functional, cell-based. The conditions noted are these: dose 62.5-1000 µM. The method, boiled down:
(§6)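 Cells were plated at 5 × 10^5 per 2 mL in 6-well plates and held overnight at 37 °C in CO2. They were then treated for 24 h at 37 °C, with MDA-MB-468 at 62.5–1000 µM and HCT 15 at 62.5–2000 µM. Cells were trypsinized, fixed 30 min at −20 °C in cold 70% ethanol, PBS-washed and labelled with anti-caspase-3/7 antibody (30 min, dark, RT). Flow cytometry (FL1) gave % caspase-3-expressing cells, triplicate, mean ± SD.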

Experiment [18] relates to MDA-MB-468. The experiment in a line: Induction of cell cycle arrest in human MDA-MB-468 cells assessed as increase in cells at sub G0/G1 phase at 200 uM (reference value: 1.78 %). Type of experiment: functional. The method, boiled down:
as §5

In experiment [19] the test system is HCT-15. The experiment in a line: Induction of cell cycle arrest in human HCT-15 cells assessed as accumulation of cells at G2/M phase at 200 uM (reference value: 12.25 %). In kind it is functional. The conditions noted are these: time 48 hrs.
Experiment [20] relates to MDA-MB-468. The experiment in a line: Induction of cell cycle arrest in human MDA-MB-468 cells assessed as decrease in cells at S phase at 50 to 200 uM. In kind it is functional, cell-based. The note with it: dose 50-200 µM. Summed up: as §5
For experiment [21], the system named is HCT-15. The experiment in a line: Induction of apoptosis in human HCT-15 cells assessed as decrease in caspase 3 activity at 2000 uM. Type of experiment: functional, cell-based. The method, boiled down: as §6
The test system of experiment [22] is HCT-15. The experiment in a line: Induction of cell cycle arrest in human HCT-15 cells assessed as decrease in cells at G0/G1 phase at 50 to 200 uM. In kind it is functional, cell-based. The conditions noted are these: dose 50-200 µM. The method, boiled down:
as §5

Experiment [23] has as its system MDA-MB-468. The experiment in a line: Induction of cell cycle arrest in human MDA-MB-468 cells assessed as decrease in cells at G0/G1 phase at 100 to 200 uM. In kind it is functional, cell-based. The note with it: dose 100-200 µM. The method, boiled down:
as §5

The test system of experiment [24] is MDA-MB-468. The experiment in a line: Induction of cell cycle arrest in human MDA-MB-468 cells assessed as decrease in cells at G2/M phase at 50 to 200 uM. In kind it is functional, cell-based. The note with it: dose 50-200 µM. The method, boiled down: as §5

Active and inactive are the calls of the source. The calls are words filed in the database; no cut-off is given here.

Broadly, the IC50 is the midpoint of a concentration-inhibition curve. For the molecule `O=c1[nH]cc(F)c(=O)[nH]1` [FLUOROURACIL], the IC50 in experiment [1] worked out at 551 µM; in experiment [4] it was 579 µM; in experiment [7], 426 µM; in experiment [9], 495 µM. For the same molecule, the outcome in experiment [2], in [8] and in experiment [10] was Active. Also, the CC50 in experiment [3] turned out to be 495 µM; in experiment [5] it was 426 µM. In addition, in experiment [6], the outcome was inactive.

Turning to `C=C1CC[C@H](O)C/C1=C/C=C1\CCC[C@]2(C)[C@@H]([C@H](C)CCCC(C)C)CC[C@@H]12` [CHOLECALCIFEROL], the Activity in experiment [11] is 46.66%. The result in [12], in experiment [13] and in experiment [14] was Active.

Take `CCOc1ccc([C@@H]2C3CSCN3[C@]3(C(=O)Nc4ccccc43)[C@H]2C(=O)c2ccc(C)cc2)cc1OC` (stereo not given in full): the result in [15], in experiment [17], in experiment [20], in [22], in experiment [23] and in [24] was Active. The outcome in experiment [16] and in [21] was inactive. The IC50 in experiment [1] stood at 361 µM; in experiment [4], 274 µM; in experiment [7], 365 µM; in experiment [9], 407 µM. Besides, the Activity in [18] is 44.5%; in experiment [19], 43.5%. Besides, the CC50 in [3] was found to be 281 µM; in [5] it was 312 µM.

The values above are taken from ChEMBL document CHEMBL6177920, “Natural product-inspired [3 + 2] cycloaddition-based spirooxindoles as dual anticancer agents: synthesis, characterization, and biological evaluation by in vitro and in silico methods” (RSC Med Chem, 2025).
